Measured values reported in ChEMBL document CHEMBL2424622, “Development of amino-pyrimidine inhibitors of c-Jun N-terminal kinase (JNK): kinase profiling guided optimization of a 1,2,3-benzotriazole lead” (Bioorg Med Chem Lett, 2013).

Experiments:
[1] = molecular target: Calcium/calmodulin-dependent protein kinase type 1 (Homo sapiens, UniProt Q14012); test: Competitive binding affinity to CAMK1 (unknown origin) at 10 uM in presence of ATP relative to control
[2] = molecular target: Mitogen-activated protein kinase 8 (Homo sapiens, UniProt P45983); test: Competitive binding affinity to JNK1 (unknown origin) at 10 uM in presence of ATP relative to control
Procedure, shortened: (§1)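 In vitro ATP-site competition binding assay across a diverse panel of 128 kinases, with each compound tested at a single concentration. Kinase binding is expressed relative to control.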

[3] = molecular target: Mitogen-activated protein kinase 9 (Homo sapiens, UniProt P45984); test: Competitive binding affinity to JNK2 (unknown origin) at 10 uM in presence of ATP relative to control; procedure, shortened: as §1
[4] = molecular target: Mitogen-activated protein kinase 11 (Homo sapiens, UniProt Q15759); test: Competitive binding affinity to p38-beta (unknown origin) at 10 uM in presence of ATP relative to control
Procedure, shortened: (§2)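 In vitro ATP-site competition binding assay across a diverse panel of 128 kinases, with compound tested at a single concentration. Kinase selectivity scores (S15) were calculated from the panel profiles.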

[5] = molecular target: High affinity nerve growth factor receptor (Homo sapiens) (UniProt P04629); test: Competitive binding affinity to TRKA (unknown origin) at 10 uM in presence of ATP relative to control; procedure, shortened: as §2
[6] = molecular target: Receptor tyrosine-protein kinase erbB-4 (Homo sapiens) (UniProt Q15303); test: Competitive binding affinity to ERBB4 (unknown origin) at 10 uM in presence of ATP relative to control
Procedure, shortened: (§3)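 In vitro ATP-site competition binding assay, part of profiling against a diverse panel of 128 kinases. Each compound was tested at a single concentration of 10 µM. Kinome selectivity was summarized as S15 selectivity scores.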

[7] = molecular target: BMP-2-inducible protein kinase (Homo sapiens) (UniProt Q9NSY1); test: Competitive binding affinity to BIKE (unknown origin) at 10 uM in presence of ATP relative to control
[8] = molecular target: Tyrosine-protein kinase Fer (Homo sapiens) (UniProt P16591); test: Competitive binding affinity to FER (unknown origin) at 10 uM in presence of ATP relative to control; procedure, shortened: as §3
[9] = molecular target: T1, 3-phosphoinositide-dependent protein kinase 1 (Homo sapiens) (UniProt O15530); test: Competitive binding affinity to PDPK1 (unknown origin) at 10 uM in presence of ATP relative to control; procedure, shortened: as §2
T1 sequence (whole entry): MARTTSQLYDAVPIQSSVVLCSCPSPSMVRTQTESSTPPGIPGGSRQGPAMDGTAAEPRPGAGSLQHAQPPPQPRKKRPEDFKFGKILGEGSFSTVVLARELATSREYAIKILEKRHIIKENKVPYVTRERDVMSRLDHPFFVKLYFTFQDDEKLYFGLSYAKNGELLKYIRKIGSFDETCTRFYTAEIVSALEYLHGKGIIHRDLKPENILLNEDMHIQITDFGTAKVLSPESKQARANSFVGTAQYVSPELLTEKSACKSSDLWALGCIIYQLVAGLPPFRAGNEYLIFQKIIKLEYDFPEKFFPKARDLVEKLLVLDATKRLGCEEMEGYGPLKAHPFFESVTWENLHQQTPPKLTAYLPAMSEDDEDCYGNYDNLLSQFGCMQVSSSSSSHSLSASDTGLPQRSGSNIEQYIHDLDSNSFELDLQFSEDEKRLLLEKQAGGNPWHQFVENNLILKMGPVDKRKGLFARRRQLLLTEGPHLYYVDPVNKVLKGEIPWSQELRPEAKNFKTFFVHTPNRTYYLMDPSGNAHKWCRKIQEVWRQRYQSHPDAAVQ

[10] = molecular target: cAMP-dependent protein kinase catalytic subunit alpha (Homo sapiens) (UniProt P17612); test: Competitive binding affinity to PKAC-alpha (unknown origin) at 10 uM in presence of ATP relative to control; procedure, shortened: as §2
[11] = molecular target: Ephrin type-A receptor 4 (Homo sapiens) (UniProt P54764); test: Competitive binding affinity to EPHA4 (unknown origin) at 10 uM in presence of ATP relative to control; procedure, shortened: as §3
[12] = molecular target: Phosphorylase b kinase gamma catalytic chain, skeletal muscle/heart isoform (Homo sapiens) (UniProt Q16816); test: Competitive binding affinity to PHKG1 (unknown origin) at 10 uM in presence of ATP relative to control; procedure, shortened: as §2
[13] = molecular target: T2, Tyrosine-protein kinase ITK/TSK (Homo sapiens) (UniProt Q08881); test: Competitive binding affinity to ITK (unknown origin) at 10 uM in presence of ATP relative to control; procedure, shortened: as §3
T2 sequence (whole entry): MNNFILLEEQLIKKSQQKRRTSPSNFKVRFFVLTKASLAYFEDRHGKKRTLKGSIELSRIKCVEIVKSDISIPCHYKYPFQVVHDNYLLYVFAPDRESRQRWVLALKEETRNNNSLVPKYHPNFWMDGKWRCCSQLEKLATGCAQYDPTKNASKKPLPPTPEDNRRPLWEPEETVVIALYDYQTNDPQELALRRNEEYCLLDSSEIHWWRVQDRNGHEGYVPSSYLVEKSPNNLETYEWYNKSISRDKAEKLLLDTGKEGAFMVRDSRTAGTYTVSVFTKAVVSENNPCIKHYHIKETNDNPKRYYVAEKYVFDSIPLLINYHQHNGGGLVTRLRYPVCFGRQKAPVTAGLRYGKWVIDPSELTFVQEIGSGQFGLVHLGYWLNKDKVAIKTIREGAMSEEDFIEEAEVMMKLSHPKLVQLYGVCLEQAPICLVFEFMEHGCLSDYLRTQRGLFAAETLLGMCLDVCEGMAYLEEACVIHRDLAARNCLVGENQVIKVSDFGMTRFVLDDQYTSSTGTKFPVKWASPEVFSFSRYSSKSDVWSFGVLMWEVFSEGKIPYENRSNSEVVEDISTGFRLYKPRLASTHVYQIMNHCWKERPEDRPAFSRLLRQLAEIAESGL

[14] = molecular target: Myosin light chain kinase 2, skeletal/cardiac muscle (Homo sapiens) (UniProt Q9H1R3); test: Competitive binding affinity to MYLK2 (unknown origin) at 10 uM in presence of ATP relative to control; procedure, shortened: as §2
[15] = molecular target: Casein kinase II subunit alpha (Homo sapiens) (UniProt P68400); test: Competitive binding affinity to CSNK2A1 (unknown origin) at 10 uM in presence of ATP relative to control
[16] = molecular target: Tyrosine-protein kinase Fes/Fps (Homo sapiens) (UniProt P07332); test: Competitive binding affinity to FES (unknown origin) at 10 uM in presence of ATP relative to control; procedure, shortened: as §3
[17] = molecular target: Tyrosine-protein kinase SYK (Homo sapiens) (UniProt P43405); test: Competitive binding affinity to SYK (unknown origin) at 10 uM in presence of ATP relative to control; procedure, shortened: as §2

Sequence of Ephrin type-A receptor 4 (Homo sapiens) (P54764 whole entry, canonical isoform): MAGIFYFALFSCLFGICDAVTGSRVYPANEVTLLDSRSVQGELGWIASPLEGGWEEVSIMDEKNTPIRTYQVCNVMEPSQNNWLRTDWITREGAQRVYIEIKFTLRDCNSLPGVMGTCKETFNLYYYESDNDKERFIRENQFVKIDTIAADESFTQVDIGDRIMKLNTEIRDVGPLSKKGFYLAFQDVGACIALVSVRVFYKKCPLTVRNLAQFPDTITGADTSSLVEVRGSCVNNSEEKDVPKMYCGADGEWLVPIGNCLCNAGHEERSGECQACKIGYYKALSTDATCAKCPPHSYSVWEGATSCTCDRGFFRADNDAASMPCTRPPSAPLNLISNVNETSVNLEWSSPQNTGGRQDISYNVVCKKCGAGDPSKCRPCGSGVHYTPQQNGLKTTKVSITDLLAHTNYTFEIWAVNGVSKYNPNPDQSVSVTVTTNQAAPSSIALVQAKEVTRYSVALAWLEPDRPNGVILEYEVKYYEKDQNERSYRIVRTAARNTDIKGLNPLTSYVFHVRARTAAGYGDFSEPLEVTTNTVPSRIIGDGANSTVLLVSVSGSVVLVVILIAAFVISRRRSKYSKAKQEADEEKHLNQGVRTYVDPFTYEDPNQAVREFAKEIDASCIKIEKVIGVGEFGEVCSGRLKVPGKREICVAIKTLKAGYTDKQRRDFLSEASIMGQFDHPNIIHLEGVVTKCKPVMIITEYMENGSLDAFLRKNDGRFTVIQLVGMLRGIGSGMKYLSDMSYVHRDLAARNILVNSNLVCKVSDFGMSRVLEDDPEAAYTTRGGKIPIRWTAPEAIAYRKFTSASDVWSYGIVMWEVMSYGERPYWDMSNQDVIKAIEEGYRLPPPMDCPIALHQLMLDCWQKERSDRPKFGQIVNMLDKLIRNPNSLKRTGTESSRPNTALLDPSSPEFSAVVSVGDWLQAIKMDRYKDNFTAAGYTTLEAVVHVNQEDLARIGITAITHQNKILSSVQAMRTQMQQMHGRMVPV
Sequence of Mitogen-activated protein kinase 11 (Q15759 whole entry): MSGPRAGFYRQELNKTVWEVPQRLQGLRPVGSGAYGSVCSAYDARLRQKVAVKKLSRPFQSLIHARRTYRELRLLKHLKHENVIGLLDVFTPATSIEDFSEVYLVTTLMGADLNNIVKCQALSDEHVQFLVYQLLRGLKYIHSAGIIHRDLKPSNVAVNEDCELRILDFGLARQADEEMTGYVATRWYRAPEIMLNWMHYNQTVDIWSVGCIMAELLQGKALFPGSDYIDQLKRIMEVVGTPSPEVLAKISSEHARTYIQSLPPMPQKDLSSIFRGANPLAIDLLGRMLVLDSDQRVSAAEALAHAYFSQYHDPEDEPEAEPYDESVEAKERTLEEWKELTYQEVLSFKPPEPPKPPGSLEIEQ
Sequence of Calcium/calmodulin-dependent protein kinase type 1 (Q14012 whole entry, looked up): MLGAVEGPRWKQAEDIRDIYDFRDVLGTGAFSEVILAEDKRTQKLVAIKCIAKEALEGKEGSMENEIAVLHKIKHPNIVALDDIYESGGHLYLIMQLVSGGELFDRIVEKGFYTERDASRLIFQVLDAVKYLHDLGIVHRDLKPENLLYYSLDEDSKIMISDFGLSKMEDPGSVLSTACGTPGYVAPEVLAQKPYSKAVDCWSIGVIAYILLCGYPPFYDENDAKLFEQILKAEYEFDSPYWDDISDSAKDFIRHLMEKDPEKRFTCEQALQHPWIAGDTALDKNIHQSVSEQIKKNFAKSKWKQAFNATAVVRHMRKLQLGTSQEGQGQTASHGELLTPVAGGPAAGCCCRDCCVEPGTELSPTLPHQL
Sequence of Mitogen-activated protein kinase 8 (P45983 whole entry): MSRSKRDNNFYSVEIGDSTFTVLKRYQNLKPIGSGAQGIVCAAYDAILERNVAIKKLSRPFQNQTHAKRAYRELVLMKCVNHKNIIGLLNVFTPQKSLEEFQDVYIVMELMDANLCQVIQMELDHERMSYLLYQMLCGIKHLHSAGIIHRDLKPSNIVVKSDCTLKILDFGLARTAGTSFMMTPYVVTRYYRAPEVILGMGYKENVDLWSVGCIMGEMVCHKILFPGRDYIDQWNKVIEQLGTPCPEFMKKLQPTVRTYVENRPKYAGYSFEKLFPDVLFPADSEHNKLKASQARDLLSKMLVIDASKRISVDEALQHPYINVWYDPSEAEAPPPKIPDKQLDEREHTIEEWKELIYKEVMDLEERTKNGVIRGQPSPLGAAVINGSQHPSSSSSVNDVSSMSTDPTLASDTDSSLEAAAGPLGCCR
Sequence of High affinity nerve growth factor receptor (Homo sapiens) (P04629 33-796 limits assumed): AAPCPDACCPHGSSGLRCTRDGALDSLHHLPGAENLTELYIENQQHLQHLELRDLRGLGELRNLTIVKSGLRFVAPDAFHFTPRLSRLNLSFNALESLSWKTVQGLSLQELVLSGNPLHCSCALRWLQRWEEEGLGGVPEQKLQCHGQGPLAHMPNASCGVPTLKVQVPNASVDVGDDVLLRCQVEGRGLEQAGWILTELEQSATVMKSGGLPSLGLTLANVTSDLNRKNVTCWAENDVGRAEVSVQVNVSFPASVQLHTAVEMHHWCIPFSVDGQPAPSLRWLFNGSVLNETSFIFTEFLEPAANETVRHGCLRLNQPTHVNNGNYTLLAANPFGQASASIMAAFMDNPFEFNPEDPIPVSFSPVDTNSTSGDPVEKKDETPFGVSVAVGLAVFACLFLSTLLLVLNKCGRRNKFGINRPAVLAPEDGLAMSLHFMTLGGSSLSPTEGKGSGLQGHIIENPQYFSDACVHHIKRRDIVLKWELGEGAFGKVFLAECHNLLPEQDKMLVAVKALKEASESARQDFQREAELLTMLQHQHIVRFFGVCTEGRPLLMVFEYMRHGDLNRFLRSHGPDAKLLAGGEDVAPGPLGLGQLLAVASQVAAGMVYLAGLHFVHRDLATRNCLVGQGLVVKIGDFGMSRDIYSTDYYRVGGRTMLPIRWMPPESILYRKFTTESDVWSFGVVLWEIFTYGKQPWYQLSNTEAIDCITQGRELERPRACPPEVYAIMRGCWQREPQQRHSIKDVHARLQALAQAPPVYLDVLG
Sequence of Myosin light chain kinase 2, skeletal/cardiac muscle (Homo sapiens) (Q9H1R3 whole entry): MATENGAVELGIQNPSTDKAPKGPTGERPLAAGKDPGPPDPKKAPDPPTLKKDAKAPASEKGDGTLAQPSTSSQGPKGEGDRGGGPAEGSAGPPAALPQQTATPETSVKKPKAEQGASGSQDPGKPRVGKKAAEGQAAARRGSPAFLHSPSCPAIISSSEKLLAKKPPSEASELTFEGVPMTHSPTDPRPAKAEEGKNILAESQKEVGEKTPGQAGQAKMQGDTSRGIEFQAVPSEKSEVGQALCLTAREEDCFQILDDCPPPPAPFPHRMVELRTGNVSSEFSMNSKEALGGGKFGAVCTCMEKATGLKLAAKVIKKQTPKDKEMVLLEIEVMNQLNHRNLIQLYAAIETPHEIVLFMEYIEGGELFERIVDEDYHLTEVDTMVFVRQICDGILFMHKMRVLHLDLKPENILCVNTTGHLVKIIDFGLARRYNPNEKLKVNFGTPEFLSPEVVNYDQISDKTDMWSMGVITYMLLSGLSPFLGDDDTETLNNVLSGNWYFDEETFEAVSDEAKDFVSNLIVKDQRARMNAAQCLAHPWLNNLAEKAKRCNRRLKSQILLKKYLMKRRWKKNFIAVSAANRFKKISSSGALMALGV
Sequence of Tyrosine-protein kinase Fer (Homo sapiens) (P16591 whole entry, looked up): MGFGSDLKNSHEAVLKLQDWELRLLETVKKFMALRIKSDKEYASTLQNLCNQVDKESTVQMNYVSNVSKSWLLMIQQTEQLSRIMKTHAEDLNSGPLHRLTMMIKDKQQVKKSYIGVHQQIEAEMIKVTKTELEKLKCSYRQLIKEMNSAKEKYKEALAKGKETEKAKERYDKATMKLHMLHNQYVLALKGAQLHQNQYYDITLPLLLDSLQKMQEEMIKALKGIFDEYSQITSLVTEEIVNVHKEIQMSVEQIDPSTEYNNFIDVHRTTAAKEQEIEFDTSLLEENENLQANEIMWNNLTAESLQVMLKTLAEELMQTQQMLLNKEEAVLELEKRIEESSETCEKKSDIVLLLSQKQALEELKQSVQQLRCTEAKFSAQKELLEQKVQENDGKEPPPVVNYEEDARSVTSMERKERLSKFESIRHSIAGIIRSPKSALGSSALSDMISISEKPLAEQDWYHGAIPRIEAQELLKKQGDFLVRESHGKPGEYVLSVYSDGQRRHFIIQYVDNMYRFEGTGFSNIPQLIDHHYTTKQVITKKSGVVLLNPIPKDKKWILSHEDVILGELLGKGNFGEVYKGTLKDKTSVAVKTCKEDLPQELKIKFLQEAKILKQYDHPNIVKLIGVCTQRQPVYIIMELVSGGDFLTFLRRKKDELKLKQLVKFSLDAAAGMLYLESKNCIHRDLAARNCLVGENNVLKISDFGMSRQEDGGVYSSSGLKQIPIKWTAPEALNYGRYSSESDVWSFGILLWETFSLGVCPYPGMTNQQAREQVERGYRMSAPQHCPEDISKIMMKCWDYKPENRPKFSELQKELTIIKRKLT
Sequence of Casein kinase II subunit alpha (Homo sapiens) (P68400 whole entry, looked up): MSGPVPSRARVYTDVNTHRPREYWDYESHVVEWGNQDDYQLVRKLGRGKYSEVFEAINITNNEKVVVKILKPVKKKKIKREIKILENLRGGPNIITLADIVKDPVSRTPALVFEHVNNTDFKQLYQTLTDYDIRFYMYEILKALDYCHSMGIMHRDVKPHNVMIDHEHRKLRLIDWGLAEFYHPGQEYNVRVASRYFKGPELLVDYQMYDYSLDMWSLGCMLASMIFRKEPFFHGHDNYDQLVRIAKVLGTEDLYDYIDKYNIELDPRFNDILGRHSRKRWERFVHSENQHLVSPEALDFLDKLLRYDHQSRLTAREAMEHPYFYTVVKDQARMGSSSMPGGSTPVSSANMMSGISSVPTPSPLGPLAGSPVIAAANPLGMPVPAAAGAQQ

CS(=O)(=O)CCCOc1cccc2c1ccn2-c1ccnc(N[C@H]2CC[C@H](C(=O)N3CCC(O)CC3)CC2)n1
inhibition [1]: > 85% | inhibition [2]: > 85% | inhibition [3]: > 85% | inhibition [4]: > 85%

O[C@H]1CC[C@H](Nc2nccc(-n3ccc4ccccc43)n2)CC1
inhibition [5]: < 50% | inhibition [6]: < 50% | inhibition [1]: 73% | inhibition [7]: < 50% | inhibition [8]: < 50% | inhibition [9]: < 50% | inhibition [10]: < 50% | inhibition [11]: < 50% | inhibition [12]: < 50% | inhibition [13]: < 50% | inhibition [2]: 98% | inhibition [14]: < 50% | inhibition [3]: 99% | inhibition [15]: < 50% | inhibition [4]: < 50% | inhibition [16]: < 50% | inhibition [17]: < 50%

N[C@H]1CC[C@H](Nc2nccc(-n3nnc4ccccc43)n2)CC1
inhibition [5]: < 50% | inhibition [6]: < 50% | inhibition [1]: 89% | inhibition [7]: 99% | inhibition [8]: < 50% | inhibition [9]: < 50% | inhibition [10]: < 50% | inhibition [11]: < 50% | inhibition [12]: 93% | inhibition [13]: < 50% | inhibition [2]: 99% | inhibition [14]: 73% | inhibition [3]: 100% | inhibition [15]: 99% | inhibition [4]: < 50% | inhibition [16]: < 50% | inhibition [17]: < 50%

O[C@H]1CC[C@H](Nc2nccc(-n3nnc4ccccc43)n2)CC1
inhibition [5]: < 50% | inhibition [6]: < 50% | inhibition [1]: < 50% | inhibition [7]: 86% | inhibition [8]: < 50% | inhibition [9]: < 50% | inhibition [10]: < 50% | inhibition [11]: < 50% | inhibition [12]: < 50% | inhibition [13]: < 50% | inhibition [2]: 99% | inhibition [14]: < 50% | inhibition [3]: 99% | inhibition [15]: 80% | inhibition [4]: < 50% | inhibition [16]: < 50% | inhibition [17]: < 50%

O[C@H]1CC[C@H](Nc2nccc(-n3ncc4ccccc43)n2)CC1
inhibition [5]: < 50% | inhibition [6]: < 50% | inhibition [1]: 76% | inhibition [7]: 81% | inhibition [8]: < 50% | inhibition [9]: < 50% | inhibition [10]: < 50% | inhibition [11]: < 50% | inhibition [12]: < 50% | inhibition [13]: < 50% | inhibition [2]: 99% | inhibition [14]: < 50% | inhibition [3]: 99% | inhibition [15]: 87% | inhibition [4]: < 50% | inhibition [16]: < 50% | inhibition [17]: < 50%

O=C([C@H]1CC[C@H](Nc2nccc(-n3nnc4ccccc43)n2)CC1)N1CCOCC1
inhibition [5]: < 50% | inhibition [6]: < 50% | inhibition [1]: < 50% | inhibition [7]: 87% | inhibition [8]: < 50% | inhibition [9]: < 50% | inhibition [10]: < 50% | inhibition [11]: < 50% | inhibition [12]: < 50% | inhibition [13]: < 50% | inhibition [2]: 100% | inhibition [14]: < 50% | inhibition [3]: 98% | inhibition [15]: 71% | inhibition [4]: < 50% | inhibition [16]: < 50% | inhibition [17]: < 50%

O[C@H]1CC[C@H](Nc2nccc(-c3n[nH]c4ccccc34)n2)CC1
inhibition [5]: 99% | inhibition [6]: < 50% | inhibition [1]: 98% | inhibition [7]: 99% | inhibition [8]: 97% | inhibition [9]: 97% | inhibition [10]: < 50% | inhibition [11]: < 50% | inhibition [12]: 77% | inhibition [13]: 96% | inhibition [2]: 100% | inhibition [14]: 84% | inhibition [3]: 93% | inhibition [15]: 98% | inhibition [4]: < 50% | inhibition [16]: < 50% | inhibition [17]: 69%
